For experiment [1], the target named is T1, Sulfotransferase 1E1 (Bos taurus, UniProt P19217).
T1 sequence (P19217 whole entry): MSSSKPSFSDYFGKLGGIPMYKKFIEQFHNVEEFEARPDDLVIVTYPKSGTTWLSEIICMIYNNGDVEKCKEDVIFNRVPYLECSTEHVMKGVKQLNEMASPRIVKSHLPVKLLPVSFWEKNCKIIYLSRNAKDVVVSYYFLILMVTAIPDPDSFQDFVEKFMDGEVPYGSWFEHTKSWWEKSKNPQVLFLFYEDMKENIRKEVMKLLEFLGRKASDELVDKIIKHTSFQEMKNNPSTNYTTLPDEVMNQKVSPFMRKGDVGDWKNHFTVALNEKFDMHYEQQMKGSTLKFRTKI
Kind of experiment: Inhibition of bovine estrogen sulfotransferase by the compound. The method in brief: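 Inhibitor was present at a fixed concentration in 90% aqueous Me2SO. Ki values were derived with relationships for competitive inhibitors.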

For experiment [2], the system named is MCF7. Kind of experiment: Concentration required for 30% Inhibition of human breast cancer cell line MCF-7. Type of experiment: functional. The method in brief:
(§1)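 Human breast cancer cells were grown in glass vials in medium with 5% calf serum and treated in log phase. Compounds were dissolved in Me2SO and diluted in medium to a final solvent concentration of at most 0.2%. Growth was followed over 2-3 days, or 5 days where noted. IC30 and IC50 are the concentrations giving 30% and 50% growth inhibition. Values average two or more experiments.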

Experiment [3] relates to P388. Briefly: (§2) Concentration required for 50% Inhibition of P388 murine leukemia cells. Type of experiment: functional. Conditions: Mus musculus, read-out: ID50 (the source's name); call rule not given here. The method in brief:
(§3)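 Exponentially growing P388 murine leukemia cells were kept in medium with 10% horse serum and 1 μM mercaptoethanol. They were exposed to graded drug levels, and total cell numbers were counted 24 h later. IC50 is the concentration inhibiting growth by 50% over the test period.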

The subject of experiment [4] is MCF7. Kind of experiment: Concentration required for 50% Inhibition of human breast cancer cell line MCF-7. Type of experiment: functional. Particulars: read-out: ID50 (the source's name). The method in brief:
as §1

Experiment [5] has as its system MCF7. Briefly: Concentration required for 30% Inhibition of human breast cancer cell line MCF-7; NA means no inhibition at -20 concentration. Type of experiment: functional, cell-based. Summed up:
as §1

The subject of experiment [6] is P388. The description is as §2. Type of experiment: functional, Mus musculus. Summed up: as §3
Experiment [7] concerns MCF7. Briefly: Inhibition of human breast cancer cell line MCF-7. Particulars: for IC50: read-out: ID50 (the source's name). Type of experiment: functional. The method in brief: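 MCF-7 breast cancer cells were grown in sterile glass scintillation vials in medium with 5% calf serum and treated in log phase. Compounds were dissolved in Me₂SO and diluted in medium, with final solvent ≤0.2%. Growth was measured over 2-3 days, or 5 days where footnoted. IC₃₀/IC₅₀ is the concentration inhibiting growth by 30/50% over the test period, averaged from two or more experiments.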

What is called Ki is a dissociation constant, usually derived from enzyme kinetics or from competition with a known ligand. Low values mean higher affinity, high ones lower affinity.

The compound `C[C@]12CC[C@@H]3c4ccc(OCCCOC[C@H]5OC(n6cnc7c(N)ncnc76)[C@H](O)[C@@H]5O)c([N+](=O)[O-])c4CC[C@H]3[C@@H]1CCC2=O` (stereo not given in full) showed a Ki in experiment [1] of 84 µM. In addition, the ID30 in experiment [2] was found to be 3.6 µM. For the same compound, the IC50 in experiment [3] was 15 µM; in experiment [4] it was 6.4 µM.
The like results for `C[C@]12CC[C@@H]3c4ccc(OCCOC[C@H]5OC(n6cnc7c(N)ncnc76)[C@H](O)[C@@H]5O)c([N+](=O)[O-])c4CC[C@H]3[C@@H]1CCC2=O` (stereo not given in full) were, in that order, 32 µM, 11 µM, 70 µM and over 10 µM.
For the compound `C[C@]12CC[C@@H]3c4ccc(OCCCn5cnc6c(N)ncnc65)c([N+](=O)[O-])c4CC[C@H]3[C@@H]1CCC2=O`, in experiment [1], the affinity, expressed as Ki, was 350 µM. Besides, the ID30 result in experiment [5] is on record as “Not Active”.
As to `C[C@]12CC[C@@H]3c4ccc(OCCn5cnc6c(N)ncnc65)c([N+](=O)[O-])c4CC[C@H]3[C@@H]1CCC2=O`, in experiment [1], affinity was put at a Ki of 1000 µM. The ID30 in experiment [2] turned out to be 7.8 µM. The IC50 in experiment [3] was determined as 30 µM; in experiment [4] it was 10 µM.
With `C[C@]12CC[C@@H]3c4ccc(OCCCCn5cnc6c(N)ncnc65)c([N+](=O)[O-])c4CC[C@H]3[C@@H]1CCC2=O`, the affinity in experiment [1], expressed as Ki, was 140 µM. The compound further yielded an ID30 in experiment [2] of 2.1 µM. The same compound yielded an ID50 in experiment [6] of 5 µM. The IC50 in experiment [4] was 4 µM.
On to `C[C@]12CC[C@@H]3c4ccc(OCCCn5cnc6c(N)ncnc65)cc4CC[C@H]3[C@@H]1CCC2=O`, for which the Ki in experiment [1] turned out to be 1000 µM. In experiment [5], the ID30 entry was “Not Active”.
`C[C@]12CC[C@@H]3c4ccc(OP(=O)(O)OP(=O)(O)OC[C@H]5O[C@@H](n6c(Br)nc7c(N)ncnc76)[C@H](O)[C@@H]5OP(=O)(O)O)cc4CC[C@H]3[C@@H]1CCC2=O`: the Ki in experiment [1] was 0.25 µM.
On to `COc1ccc2c(c1[N+](=O)[O-])CC[C@@H]1[C@@H]2CC[C@]2(C)C(=O)CC[C@@H]12`, for which, in experiment [7], the ID30 was over 10 µM and the IC50 was over 10 µM.
Turning to `O=c1[nH]cc(F)c(=O)[nH]1` [FLUOROURACIL], in experiment [7], the ID30 came out at 0.2 µM and the IC50 came to 0.3 µM.
